Measurements gathered from unrelated publications.
Lines come from different studies, so protocols differ.
Target: Wee1-like protein kinase (WEE1, Homo sapiens, UniProt P30291)

SMILES	assay	conditions	endpoint	value
Cn1cc(-c2cccc(N3CCc4c(sc5c4CC(C)(C)C5)C3=O)c2CO)cc(Nc2ccncn2)c1=O	enzyme activity, inhibitor	1 µM	inhibition	-4%
Cc1nn(C)cc1-c1nc2c(N3CCN(Cc4ccc(Cl)cc4)CC3)c(Cl)cnc2[nH]1	binding, competition with immobilised ligand	1 µM	remaining binding	96%
Cn1cc(-c2cc(F)cc(N3CCn4c(cc5c4CCCC5)C3=O)c2CO)cc(Nc2ccc(N3CCN(C4COC4)CC3)cn2)c1=O	enzyme activity, inhibitor	0.1 µM	inhibition	3%
Nc1ncc(-c2nc(N3CCOCC3)nc(N3CCOCC3)n2)c(C(F)F)n1	binding, competition with immobilised ligand	10 µM	remaining binding	100%
O=c1[nH]c2ccccc2n1C1CCN(Cc2ccc(-c3[nH]c4cc5ncnc5cc4nc3-c3ccccc3)cc2)CC1	cell-free assay	0.5 µM	remaining signal	93.9%
COc1cc(Nc2ncc(F)c(Nc3ccc4c(n3)NC(=O)C(C)(C)O4)n2)cc(OC)c1OC	binding	10 µM	inhibition	81%
Cn1cncc1[C@@](O)(COc1ccc(C#N)cc1-c1ccc(OC(F)(F)F)cc1)c1ccc(C#N)cc1	cell-free assay, competition with immobilised ligand	1 µM	remaining binding	100%
COc1ncccc1-c1cnn2ccc(N3CCN(C(=O)OC(C)C)CC3)nc12	binding, competition with immobilised ligand	1 µM	remaining binding	82%
CC(C)(C)c1cc(C=C(C#N)C#N)cc(Br)c1O	enzyme activity, inhibitor	0.5 µM	remaining activity	90.9%
